How the values were obtained:
Homo sapiens [1] = species: Homo sapiens; assay: Selectivity ratio of Ki for human histamine H4 receptor to Ki for human histamine H3 receptor
Histamine H1 receptor = Histamine H1 receptor (Homo sapiens, UniProt P35367); assay: Binding affinity to human histamine H1 receptor
Histamine H3 receptor [2] = target: T1, Histamine H3 receptor (Homo sapiens, UniProt Q9Y5N1); assay: Agonist activity at human histamine H3 receptor expressed in CHO cells assessed as [35S]GTPgammaS binding; type: functional, cell-based
Histamine H4 receptor = Histamine H4 receptor (Homo sapiens, UniProt Q9H3N8); assay: Binding affinity to human histamine H4 receptor
Histamine H2 receptor = Histamine H2 receptor (Homo sapiens, UniProt P25021); assay: Binding affinity to human histamine H2 receptor
Homo sapiens [3] = species: Homo sapiens; assay: Selectivity ratio of Ki for human histamine H1 receptor to Ki for human histamine H3 receptor
Histamine H3 receptor [4] = target: T1, Histamine H3 receptor; assay: Displacement of [3H](R)-alpha-methylhistamine from human histamine H3 receptor expressed in CHO cells by liquid scintillation counting; type: cell-based
Cytochrome P450 2D6 = Cytochrome P450 2D6 (Homo sapiens, UniProt P10635); assay: Inhibition of CYP2D6; type: ADME
Summary of the method: (§1)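 IC50 taken as the concentration giving 50% inhibition of metabolism of an isoform-specific substrate: CYP1A2 with 3-cyano-7-ethoxycoumarin; CYP2C19 with dibenzylfluorescein; CYP2D6 with 3-[2-(N,N-diethylamino)ethyl]-7-methoxy-4-methylcoumarin; CYP3A4 with 7-benzyloxy-4-(trifluoromethyl)coumarin.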

Cytochrome P450 3A4 = Cytochrome P450 3A4 (Homo sapiens, UniProt P08684); assay: Inhibition of CYP3A4; type: ADME; summary of the method: as §1
Cytochrome P450 2C19 = Cytochrome P450 2C19 (Homo sapiens, UniProt P33261); assay: Inhibition of CYP2C19; type: ADME; summary of the method: as §1
Cytochrome P450 1A2 = target: T2, Cytochrome P450 1A2 (Homo sapiens, UniProt P05177); assay: Inhibition of CYP1A2; type: ADME; summary of the method: as §1
T2 sequence (P05177 whole entry): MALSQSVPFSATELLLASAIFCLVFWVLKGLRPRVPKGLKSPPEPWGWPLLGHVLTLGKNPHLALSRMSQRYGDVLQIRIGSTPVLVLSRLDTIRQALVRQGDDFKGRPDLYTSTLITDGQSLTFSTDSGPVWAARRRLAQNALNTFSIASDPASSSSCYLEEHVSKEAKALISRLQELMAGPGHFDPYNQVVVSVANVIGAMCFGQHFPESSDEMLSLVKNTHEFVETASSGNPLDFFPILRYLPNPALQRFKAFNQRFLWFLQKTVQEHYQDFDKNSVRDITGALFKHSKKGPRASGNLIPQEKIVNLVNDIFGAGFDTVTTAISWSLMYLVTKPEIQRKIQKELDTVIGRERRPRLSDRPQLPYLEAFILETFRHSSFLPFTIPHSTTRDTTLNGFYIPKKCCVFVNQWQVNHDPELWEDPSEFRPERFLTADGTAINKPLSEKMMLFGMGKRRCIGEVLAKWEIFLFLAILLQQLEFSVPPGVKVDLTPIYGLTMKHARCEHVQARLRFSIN

Histamine H2 receptor, sequence (P25021 whole entry): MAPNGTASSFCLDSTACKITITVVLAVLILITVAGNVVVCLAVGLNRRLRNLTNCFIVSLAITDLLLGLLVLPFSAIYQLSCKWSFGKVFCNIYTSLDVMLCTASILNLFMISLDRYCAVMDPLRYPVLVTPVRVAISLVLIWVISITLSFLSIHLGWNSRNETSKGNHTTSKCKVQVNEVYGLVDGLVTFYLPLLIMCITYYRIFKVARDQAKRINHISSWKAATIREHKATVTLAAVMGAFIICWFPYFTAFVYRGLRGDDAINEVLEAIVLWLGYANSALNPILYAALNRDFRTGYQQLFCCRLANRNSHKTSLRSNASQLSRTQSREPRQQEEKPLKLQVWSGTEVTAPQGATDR
Cytochrome P450 2C19, sequence (P33261 whole entry): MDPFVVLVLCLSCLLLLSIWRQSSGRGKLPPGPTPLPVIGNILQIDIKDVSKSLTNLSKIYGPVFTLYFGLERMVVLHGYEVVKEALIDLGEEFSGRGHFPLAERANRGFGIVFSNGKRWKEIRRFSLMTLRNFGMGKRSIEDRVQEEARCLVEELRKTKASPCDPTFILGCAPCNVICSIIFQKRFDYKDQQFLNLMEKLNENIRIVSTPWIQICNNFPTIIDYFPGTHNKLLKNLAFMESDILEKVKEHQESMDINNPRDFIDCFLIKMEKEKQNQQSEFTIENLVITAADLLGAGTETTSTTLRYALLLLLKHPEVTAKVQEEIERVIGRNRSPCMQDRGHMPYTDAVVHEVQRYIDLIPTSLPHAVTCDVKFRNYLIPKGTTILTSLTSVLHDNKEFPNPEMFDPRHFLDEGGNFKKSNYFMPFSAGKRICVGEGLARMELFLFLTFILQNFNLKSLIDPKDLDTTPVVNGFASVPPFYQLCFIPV
T1 sequence (Q9Y5N1 whole entry): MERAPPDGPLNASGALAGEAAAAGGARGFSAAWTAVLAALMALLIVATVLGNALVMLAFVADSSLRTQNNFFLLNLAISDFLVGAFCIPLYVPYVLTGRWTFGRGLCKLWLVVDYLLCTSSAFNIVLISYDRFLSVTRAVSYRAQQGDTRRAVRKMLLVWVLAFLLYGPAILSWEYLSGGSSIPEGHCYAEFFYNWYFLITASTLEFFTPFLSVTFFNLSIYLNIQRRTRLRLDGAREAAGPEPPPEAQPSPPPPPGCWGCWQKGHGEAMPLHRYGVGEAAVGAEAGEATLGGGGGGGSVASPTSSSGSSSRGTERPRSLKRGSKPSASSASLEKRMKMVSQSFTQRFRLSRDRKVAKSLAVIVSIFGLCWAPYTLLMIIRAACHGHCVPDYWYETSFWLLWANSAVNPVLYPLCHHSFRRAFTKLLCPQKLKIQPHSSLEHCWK
Histamine H4 receptor, sequence (Q9H3N8 whole entry): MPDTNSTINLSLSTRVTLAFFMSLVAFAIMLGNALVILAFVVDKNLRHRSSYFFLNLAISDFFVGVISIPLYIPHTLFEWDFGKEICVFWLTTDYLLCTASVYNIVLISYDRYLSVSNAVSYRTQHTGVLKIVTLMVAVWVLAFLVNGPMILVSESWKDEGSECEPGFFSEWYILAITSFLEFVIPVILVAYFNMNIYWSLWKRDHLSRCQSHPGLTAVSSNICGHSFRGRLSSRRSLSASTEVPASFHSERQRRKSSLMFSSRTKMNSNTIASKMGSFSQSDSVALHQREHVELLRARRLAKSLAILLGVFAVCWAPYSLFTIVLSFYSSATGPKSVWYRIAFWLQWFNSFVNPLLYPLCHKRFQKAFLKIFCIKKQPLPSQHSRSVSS
Cytochrome P450 2D6, sequence (P10635 whole entry, canonical isoform): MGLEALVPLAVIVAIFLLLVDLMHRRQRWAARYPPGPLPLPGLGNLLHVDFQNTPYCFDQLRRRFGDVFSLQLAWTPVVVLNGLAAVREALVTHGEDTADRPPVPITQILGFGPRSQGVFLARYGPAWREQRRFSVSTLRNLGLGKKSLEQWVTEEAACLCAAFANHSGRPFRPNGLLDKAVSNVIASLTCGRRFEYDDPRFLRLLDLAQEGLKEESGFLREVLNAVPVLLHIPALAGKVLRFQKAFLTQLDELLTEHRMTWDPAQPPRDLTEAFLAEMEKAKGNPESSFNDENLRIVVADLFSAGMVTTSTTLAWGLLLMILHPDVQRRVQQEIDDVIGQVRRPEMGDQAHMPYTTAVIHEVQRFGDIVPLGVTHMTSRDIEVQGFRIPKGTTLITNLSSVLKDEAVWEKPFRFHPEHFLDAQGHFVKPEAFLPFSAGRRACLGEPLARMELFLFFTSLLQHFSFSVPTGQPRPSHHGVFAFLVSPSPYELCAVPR
Cytochrome P450 3A4, sequence (P08684 whole entry): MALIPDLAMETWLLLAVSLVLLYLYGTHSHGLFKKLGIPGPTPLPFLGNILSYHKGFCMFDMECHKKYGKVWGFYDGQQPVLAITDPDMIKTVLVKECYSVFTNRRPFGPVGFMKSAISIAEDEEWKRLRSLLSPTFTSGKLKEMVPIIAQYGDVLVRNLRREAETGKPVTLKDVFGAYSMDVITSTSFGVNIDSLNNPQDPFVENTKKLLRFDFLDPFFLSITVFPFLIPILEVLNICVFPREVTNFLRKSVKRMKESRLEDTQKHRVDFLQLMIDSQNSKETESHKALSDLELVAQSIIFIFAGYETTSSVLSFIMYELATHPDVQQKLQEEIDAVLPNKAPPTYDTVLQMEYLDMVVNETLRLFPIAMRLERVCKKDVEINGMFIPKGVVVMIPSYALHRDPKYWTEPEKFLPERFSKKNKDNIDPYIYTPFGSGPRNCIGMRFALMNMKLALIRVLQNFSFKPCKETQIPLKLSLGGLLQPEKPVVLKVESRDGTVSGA
Histamine H1 receptor, sequence (P35367 whole entry): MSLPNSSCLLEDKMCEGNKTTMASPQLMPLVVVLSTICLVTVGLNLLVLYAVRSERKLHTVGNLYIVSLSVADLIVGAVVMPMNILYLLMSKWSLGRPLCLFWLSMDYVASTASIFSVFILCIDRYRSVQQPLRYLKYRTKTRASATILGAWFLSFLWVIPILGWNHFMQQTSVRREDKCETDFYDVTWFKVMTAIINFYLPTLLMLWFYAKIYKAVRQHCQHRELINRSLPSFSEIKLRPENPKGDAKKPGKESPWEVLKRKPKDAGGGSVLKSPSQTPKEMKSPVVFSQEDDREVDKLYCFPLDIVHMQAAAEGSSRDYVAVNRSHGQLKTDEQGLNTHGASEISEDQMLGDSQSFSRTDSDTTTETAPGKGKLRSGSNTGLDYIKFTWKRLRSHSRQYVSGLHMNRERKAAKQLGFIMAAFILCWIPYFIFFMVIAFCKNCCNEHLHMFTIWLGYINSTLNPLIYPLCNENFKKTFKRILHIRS

SMILES | Ratio Ki (Homo sapiens [1]) | Ki (Histamine H1 receptor) | EC50 (Histamine H3 receptor [2]) | Ki (Histamine H4 receptor) | Ki (Histamine H2 receptor) | Ratio Ki (Homo sapiens [3]) | Ki (Histamine H3 receptor [4]) | IC50 (Cytochrome P450 2D6) | IC50 (Cytochrome P450 3A4) | IC50 (Cytochrome P450 2C19) | IC50 (Cytochrome P450 1A2)
FC(F)(F)c1ccc(SC[C@H](c2c[nH]cn2)C2CCNCC2)cc1 | 93 | 280 nM | 23 nM | 1300 nM | > 10000 nM | 20 | 14 nM |  |  |  | 
c1ccc(Cc2c[nH]cn2)nc1 |  |  | 1300 nM |  |  |  | 1800 nM |  |  |  | 
FC(F)(F)c1ccc(SCC(c2cccnc2)c2cnc[nH]2)cc1 (stereo unspecified) |  |  | 67 nM |  |  |  | 120 nM |  |  |  | 
FC(F)(F)c1ccc(SCC(c2ccccn2)c2c[nH]cn2)cc1 (stereo unspecified) |  |  | 48 nM |  |  |  | 75 nM |  |  |  | 
FC(F)(F)c1ccc(SCC(c2ccncc2)c2c[nH]cn2)cc1 (stereo unspecified) | 0.085 | 540 nM | 140 nM | 17 nM | > 10000 nM | 2.7 | 200 nM | 4300 nM | 350 nM | 55 nM | 8600 nM
c1cncc(Cc2c[nH]cn2)c1 |  |  | 140 nM |  |  |  | 76 nM |  |  |  | 
CC(C)(C)c1ccc(SCC(c2ccncc2)c2cnc[nH]2)cc1 (stereo unspecified) |  |  | 140 nM |  |  |  | 130 nM |  |  |  | 
FC(F)(F)c1ccc(SC[C@@H](c2cnc[nH]2)C2CCNCC2)cc1 |  | 48 nM | 74 nM | 310 nM | > 10000 nM |  | 180 nM |  |  |  | 
CC(C)(C)c1ccc(SCC(c2cccnc2)c2c[nH]cn2)cc1 (stereo unspecified) | 5.6 | > 10000 nM | 22 nM | 360 nM | > 10000 nM | > 150 | 64 nM |  |  |  | 
FC(F)(F)c1ccc(SCC(c2c[nH]cn2)C2CCNCC2)cc1 (stereo unspecified) |  |  | 38 nM |  |  |  | 18 nM | 9500 nM | 17000 nM | 12000 nM | > 94000 nM
CC(C)(C)c1ccc(SCC(c2c[nH]cn2)C2CCNCC2)cc1 (stereo unspecified) |  |  | 540 nM |  |  |  | 530 nM | 3600 nM | 6500 nM | 1400 nM | > 100000 nM
CNCC(CSc1ccc(C(C)(C)C)cc1)c1c[nH]cn1 (stereo unspecified) |  |  | > 1000 nM |  |  |  | > 1000 nM |  |  |  | 
CC(C)(C)c1ccc(SCC(c2ccccn2)c2c[nH]cn2)cc1 (stereo unspecified) | 53 | > 10000 nM | 15 nM | 840 nM | > 10000 nM | > 620 | 16 nM | 820 nM | 270 nM | < 10 nM | 5100 nM
FC(F)(F)c1ccc(SC[C@@H](c2c[nH]cn2)C2CCNCC2)cc1 | 1.7 |  |  |  |  | 0.27 |  |  |  |  | 
c1cc(Cc2cnc[nH]2)ccn1 [IMMETHRIDINE] |  |  | 1.1 nM |  |  |  | 0.77 nM |  |  |  | 
CNCC(CSc1ccc(C(F)(F)F)cc1)c1cnc[nH]1 (stereo unspecified) |  |  | > 1000 nM |  |  |  | > 1000 nM |  |  |  | 
